Reference: PMC9371711 (Proceedings of the National Academy of Sciences of the …, 2022)

Assays:
TB82 = experiment: Growth of GBM cells expressing AT1R but not AT2R with AngII, low serum; type: cell-based, human; conditions: 10 nM AngII, 1% FBS, 6 d
In short: (§1)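 Cells in 1% FBS received 10 nM AngII, AT1R or AT2R antagonists at 10 μM, each antagonist plus AngII, or both antagonists together. Established lines were read by SRB staining and primary cultures by CCK8, 6 d posttreatment. Values are mean absorbance normalised to untreated control ± SEM. Groups were compared by ANOVA with Tukey's test.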

[1] = test system: 8MG, TB26, TB77 GBM cells; experiment: Growth of AT2R-expressing GBM cells with AngII and antagonists, low serum; type: cell-based, human; conditions: 1% FBS, 6 d; for effect of antagonist on AngII-enhanced growth: antagonist 10 μM + 10 nM AngII
In short: as §1

AT2R = conditions: cited from earlier work; for Kd: read-out: KD (Dissociation constant) for AT2R
U87-GFP/luc tumors [2] = experiment: Orthotopic; type: in vivo, BALB/c nude mice
In short: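 2 × 10⁵ U87-GFP/luc cells were implanted into the right cerebral cortex. After 7 d, mice were randomised to test compound or vehicle (PBS, 5% DMSO, 5% solutol), n = 6 each, dosed daily i.p. for 14 d. IVIS bioluminescence was imaged twice weekly and body weight tracked. Tumour sections were scored for H&E tumour area, fluorescent integrin β3 intensity and TUNEL intensity.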

[3] = test system: TB43, TB48, GBM59, GBM96 primary GBM cultures; experiment: Proliferation of primary GBM cultures with EMA401, A3E, TMZ, CCK8; type: cell-based, human; conditions: for sensitivity of GBM96: GBM96 (lacks AGTR1), A3E 10 μM
U87-GFP/luc tumors [4] = experiment: Subcutaneous U87-GFP/luc xenograft model of GBM; type: in vivo, NSG mice
In short: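 2 × 10⁶ U87-GFP/luc cells were injected into the flanks of NSG mice. Once tumours were established, mice were randomised to test compound, comparators or vehicle (PBS, 5% DMSO, 5% solutol), n = 7–9 per group, and treated for 21 d. Tumour volume and final tumour weight are reported as mean ± SEM.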

[5] = In vivo brain biodistribution, LC-MS/MS; design: species or system C57BL/6 mice; conditions: i.v., 30 min after dosing
GBM59 = experiment: TMZ sensitivity of primary GBM cells, SRB; type: cell-based, human; conditions: TMZ 2-512 μM, 10% FBS, SRB after 9 days
GBM31 = experiment: Proliferation of GBM31; type: cell-based, human; conditions: 1, 10, 30 μM, 1% serum, CCK8 9 d
In short: (§2)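 Primary GBM explants in 1% serum were exposed to test compound at 1, 10 and 30 μM. Viability was read by CCK8 9 d posttreatment. Values are mean A450 normalised to untreated control ± SEM.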

[6] = test system: TB48, TB77, GBM96 spheroids; experiment: 3D spheroid growth, CCK8; type: cell-based, human; conditions: 10, 30, 50 μM, CCK8 9 d posttreatment
In short: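 TB48, TB77 and GBM96 primary cells grown as 3D spheroids were exposed to test compound at 10, 30 and 50 μM. Growth was read by CCK8 9 d posttreatment. Values are mean A450 normalised to untreated control ± SEM. Groups were compared by ANOVA with Tukey's test.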

rat AT1R = conditions: read-out: IC50 at rat AT1R; cited from earlier work
hCMEC/D3 = experiment: Endothelial cell tube formation with GBM-conditioned media; type: cell-based, human; conditions: 6-h incubation with media of TB77 treated with 30 μM EMA401
In short: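 Conditioned media came from untreated TB77 cells or TB77 treated with 10 μM AT1R antagonist and 30 μM test compound. hCMEC/D3 endothelial cells were incubated in these media for 6 h. Read-outs were total segment length (pixels) and number of meshes, as mean ± SEM. Groups were compared by ANOVA with Tukey's multiple comparisons.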

TB77 cells [7] = experiment: Muse Annexin V & Dead Cell Assay; type: cell-based, human; conditions: 10, 30, 50 μM; 24, 48, 72 h; time and dose dependent
[8] = cited from earlier work
[9] = test system: TB26, TB43, TB48, GBM59, GBM96 primary GBM cultures; experiment: Proliferation of AGTR2-expressing primary GBM cultures, CCK8; type: cell-based, human; conditions: GBM59, 1% serum, CCK8 9 d
In short: as §2

TB77 cells [10] = experiment: Cell cycle, propidium iodide flow cytometry; type: cell-based, human; conditions: 10, 30, 50 μM
GBM96 spheroids = experiment: Spheroid invasion in 50% Matrigel; type: cell-based, human; conditions: GBM96, dose-dependent, area covered by invading cells
In short: (§3)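 Primary-cell spheroids were embedded in 50% Matrigel and exposed to test compound. Invasion was followed over time as the area covered by invading cells, by image thresholding. Values are mean area in pixels ± SEM. Groups were compared by ANOVA with Tukey's test.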

TB48 spheroids = experiment: Spheroid invasion in 50% Matrigel; type: cell-based, human; conditions: TB48, 30 μM
In short: as §3

TB77 cells [11] = experiment: RNA sequencing, whole-transcriptome analysis; type: cell-based, human; conditions: 30 µM, 24 h; for number of differentially expressed genes vs untreated control: P < 0.01; for number of unique differentially expressed genes: not shared with the other antagonist
[12] = test system: caspase-3/7 in TB77 cells; experiment: Caspase-Glo 3/7 Assay; type: cell-based, human; conditions: 30 μM
TB77 cells [13] = experiment: TB77 proliferation, CCK8; type: cell-based, human; conditions: 1, 10, 30 μM, 1% serum, CCK8 9 d posttreatment; P = 0.0011

angiotensin II (DRVYIHPF; Angiotensin-2; UniProt P01019 25-32, looked up) [AngII]
cell growth with exogenous AngII (TB82): minimally increased | cell growth with exogenous AngII ([1]; 10 nM AngII, SRB or CCK8): significantly enhanced | selectivity for AT2R over AT1R (AT2R): 10 fold | Kd (AT2R): 0.0016 µM

COc1ccc2c(c1OCc1ccccc1)C[C@@H](C(=O)OCC(=O)NCCCC[C@H](NC(=O)CNC(=O)[C@H](CCCNC(=N)N)NC(=O)[C@H](CO)NC(=O)CNC(=O)CNC(=O)[C@H](Cc1ccc(O)cc1)NC(=O)[C@H](Cc1ccccc1)NC(=O)[C@H](Cc1ccccc1)NC(=O)[C@@H](NC(=O)COC(=O)[C@@H]1Cc3c(ccc(OC)c3OCc3ccccc3)CN1C(=O)C(c1ccccc1)c1ccccc1)[C@@H](C)O)C(=O)N[C@@H](CCCNC(=N)N)C(=O)N[C@@H](CC(N)=O)C(=O)N[C@@H](CC(N)=O)C(=O)N[C@@H](Cc1ccccc1)C(=O)N[C@@H](CCCCNC(=O)COC(=O)[C@@H]1Cc3c(ccc(OC)c3OCc3ccccc3)CN1C(=O)C(c1ccccc1)c1ccccc1)C(=O)N[C@H](C(=O)N[C@@H](CCC(=O)O)C(=O)N[C@@H](CCC(=O)O)C(=O)N[C@@H](Cc1ccc(O)cc1)C(=O)O)[C@@H](C)O)N(C(=O)C(c1ccccc1)c1ccccc1)C2 [A3E]
reduction of tumor size vs vehicle control (U87-GFP/luc tumors [2]; A3E 25.88 mg/kg i.p. daily for 14 d, bioluminescent imaging (IVIS), n = 6): 40% | integrin β3 staining (angiogenesis) of tumor sections (U87-GFP/luc tumors [2]; n = 2, P = 0.17): reduction in integrin-β3 staining | apoptosis, TUNEL assay of tumor sections (U87-GFP/luc tumors [2]; n = 3, P = 0.056): apoptosis was enhanced | tumor area, H&E staining, vs saline group (U87-GFP/luc tumors [2]; n = 5, P = 0.084): consistently smaller | toxicity by body weight (U87-GFP/luc tumors [2]; subcutaneous or intracranial models, no significant weight loss over the study): no detectable toxicity | antiproliferative effect compared with EMA401 ([3]; A3E 10 μM vs EMA401 30 μM, 1% serum, CCK8 9 d): equivalent inhibition to native EMA401 at a three-fold lower dose | sensitivity of GBM96 ([3]; EMA401 30 μM): especially sensitive | tumor size, volume and weight vs vehicle- or EMA401-treated groups (U87-GFP/luc tumors [4]; A3E 25.88 mg/kg i.p. daily, 21 d, NSG mice): significantly smaller size | efficacy compared with TMZ (U87-GFP/luc tumors [4]; A3E 25.88 mg/kg, TMZ 30 mg/kg, i.p. daily): slightly more effective than TMZ, though this was not significant | EMA401 metabolite (peak at 3.7 min, m/z 314) in brain samples [5]: not detected

Cn1nnc2c(C(N)=O)ncn2c1=O [TMZ, temozolomide]
sensitivity of GBM59 to TMZ (GBM59): insensitive

CCCCc1nc(Cl)c(CO)n1Cc1ccc(-c2ccccc2-c2nn[nH]n2)cc1 [losartan]
effect of antagonist on AngII-enhanced growth [1]: no effects were observed

COc1ccc2c(c1OCc1ccccc1)C[C@@H](C(=O)O)N(C(=O)C(c1ccccc1)c1ccccc1)C2 [EMA401]
sensitivity of GBM31 to growth inhibition (GBM31): insensitive | spheroid growth sensitivity [6]: sensitive | IC50 (rat AT1R): 408 µM | total segment length of endothelial tubes (hCMEC/D3): significantly reduced | early apoptotic cells (TB77 cells [7]): significant increase in early apoptotic cells | blood-brain barrier penetration [8]: inability of EMA401 to penetrate the blood–brain barrier | growth inhibition of TMZ-insensitive GBM59 [9]: efficiently inhibited | antiproliferative potency compared with TMZ ([3]; EMA401 30 μM, TMZ 30 μM, 1% serum, CCK8 9 d): greater potency than TMZ | sensitivity of GBM96 ([3]; EMA401 30 μM): especially sensitive | cell-cycle parameters (TB77 cells [10]): No changes in cell-cycle parameters | spheroid invasiveness (GBM96 spheroids): significantly reduced the invasiveness | spheroid invasiveness (TB48 spheroids): significantly reduced | number of differentially expressed genes vs untreated control (TB77 cells [11]): 5,498 genes | down-regulation of FGF18 (TB77 cells [11]; RNA-seq): 2.7 fold | down-regulation of G6PD (TB77 cells [11]; RNA-seq): 1.26 fold | down-regulation of PDK2 (TB77 cells [11]; RNA-seq): 1.29 fold | down-regulation of PDK4 (TB77 cells [11]; RNA-seq): 1.29 fold | down-regulation of PIDD1 (TB77 cells [11]; RNA-seq): 1.3 fold | down-regulation of TKT (TB77 cells [11]; RNA-seq): 1.33 fold | up-regulation of CASP3 (TB77 cells [11]; RNA-seq): 1.43 fold | up-regulation of MAP2K3 (TB77 cells [11]; RNA-seq): 1.7 fold | up-regulation of NFKB2 (TB77 cells [11]; RNA-seq): 1.5 fold | up-regulation of RelB (TB77 cells [11]; RNA-seq): 2.4 fold | up-regulation of TNFRSF21 (TB77 cells [11]; RNA-seq): 1.5 fold | number of unique differentially expressed genes (TB77 cells [11]): 4,211 genes | enhancement of caspase-3/7 activation ([12]; 24 h, luminescence, P < 0.0001): 30% | caspase-3/7 activation ([12]; 48 h): returned to baseline levels | growth inhibition compared with PD123319 (TB77 cells [13]): significantly more potent growth inhibition than PD123319 | EMA401 metabolite (peak at 3.7 min, m/z 314) in brain samples [5]: a metabolite was identified

Cc1cc(Cn2cnc3c2C[C@@H](C(=O)O)N(C(=O)C(c2ccccc2)c2ccccc2)C3)ccc1N(C)C [PD123319]
proliferation in the absence of exogenous AngII ([1]; 10 μM, significant in 8MG and TB77): inhibited the proliferation | effect of antagonist on AngII-enhanced growth [1]: blocked the enhanced growth | IC50 (rat AT1R): 210 µM | Kd (AT2R): 0.0717 µM | number of differentially expressed genes vs untreated control (TB77 cells [11]): 2,195 genes | number of unique differentially expressed genes (TB77 cells [11]): 908 genes
